Screening data as filed in PubChem BioAssay.
RanGTP-Impb inh: inhibitors of RanGTP-importin-beta interaction, primary screen, biochemical, FRET, CFP-Ran, YFP-importin-beta, homogeneous | Ran GTPase (GTP-bound) - importin-beta complex | cell-free CFP-Ran/YFP-importin-beta FRET ratio | inhibition, % (concentration not given with the values) | hit rate 1.1% among 300,000 | AID 2216, 2009;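 active = more than half of the replicate wells show a fall in the fluorescence ratio signal beyond about 16%, limit read from the data, passing the limit was not always enough; inconclusive = exactly half of the replicate wells pass the set limit; inactive = fewer than half of replicates pass the limit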;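 also: 0% = DMSO wells and 100% = Ran loaded with GDP instead of GTP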
Runt-SMMHC FRET: inhibitors of RUNX1 Runt–CBFb-SMMHC binding, primary screen, biochemical, FRET, Cerulean-Runt, Venus-CBFb-SMMHC, uHTS. Cerulean-Runt/Venus-CBFb-SMMHC FRET ratio 530/480, 1 h. inhibition, % at 20 µM. hit rate 0.74% among 220,000;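 active = mean inhibition across duplicate retests at 20 µM reaching about 50%, limit read from the data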;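 also: 0% = DMSO wells and 100% = wells with excess untagged CBFb-SMMHC; inhibitors lower the FRET ratio by blocking Runt binding to CBFb-SMMHC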
Hck-Nef inh: inhibitors of Nef-activated human Hck kinase, primary screen, biochemical, Z-Lyte FRET, 384-well, Hck-YEEI; Recombinant Hck-YEEI plus Nef, Z-Lyte FRET kinase assay; hit rate 0.68% among 220,000; AID 463187, 2010; Tyrosine-protein kinase HCK (Homo sapiens), P08631; inhibition, % at 20 µM;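 active = Hck-Nef kinase inhibition above about 50%, limit read from the data; inactive = inhibition below that limit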;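 also: 0% = DMSO with Hck plus Nef and 100% = Hck alone without Nef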
Runt-CBFb FRET: inhibitors of RUNX1 Runt–CBFb binding, primary screen, biochemical, FRET, Cerulean-Runt, Venus-CBFb, uHTS | Runt-related transcription factor 1 (Homo sapiens) + Core-binding factor subunit beta … | Cerulean-Runt/Venus-CBFb FRET ratio 530/480, 1 h | inhibition, % at 20 µM | hit rate 0.46% among 220,000;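 active = inhibition over about 50% at 20 µM in the single-dose screen, limit read from the data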;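 also: 0% = DMSO wells and 100% = excess unlabeled CBFb competitor control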
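Assay system: Cerulean-Runt domain / Medium: Tris 50 mM pH 7.5, KCl, K2SO4, 0.01% BSA / Timing: protein complex preformed 1 h, compound exposure 1 h, room temperature, dark / Measured by: FRET, excitation 422 nm, emission at 530 and 480 nm / Evaluation: loss of energy transfer signal / Control set: 5 µM unlabeled CBFb as full-inhibition high control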
RUNX1 CBFb TR: inhibitors of RUNX1 Runt–CBFb binding, biochemical, TR-FRET; shares compounds with Runt-CBFb FRET; hit rate 20% among 480; inhibition, % at 20 µM; TR-FRET RUNX1 Runt domain-CBFb binding; in the data active = inhibition above about 40%
YIC counter: YIC intramolecular FRET probe signal interference, dose response, counter-screen for RanGTP-importin-beta inhibitor project, biochemical, fluorescence FRET; shares compounds with RanGTP-Impb inh; Purified YIC probe, intramolecular FRET ratio YFP/CFP; IC50, µM; hit rate 40% among 1,000;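 active = fitted half-maximal inhibitory concentration no more than tenfold above the top dose tested; inconclusive = flat fit with 30 to 70% activity, or poor fit; inactive = half-maximal concentration beyond tenfold above the top dose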
* hit, by the source's call; ? = inconclusive; · = no result shown. Rows were chosen to be rich in hits. Some 1.9% of all compounds tested hit in one or more screens of this group.

SMILES	RanGTP-Impb inh	Runt-SMMHC FRET	Hck-Nef inh	Runt-CBFb FRET	RUNX1 CBFb TR	YIC counter
CCNC(=O)CN(c1ccc(Oc2ccccc2)cc1)S(=O)(=O)c1ccccc1	0	·	·	·	·	·
CCOCCCNc1c2c(nc3cc(-c4ccc(F)cc4)nn13)CCC2	2	-1	-1	-1	·	·
CCn1nc(NC(=O)c2ccccn2)c2cc3cccc(C)c3nc21	38*	39	5	60*	-17	0.86*
Cc1ccc(C(=O)NNc2c3ccccc3nc3ccccc23)cc1	39*	28	8	73*	-9	>50
NC(=S)NC(c1ccccc1)c1ccncc1 (stereo unspecified)	5	·	·	·	·	·
O=C(Nc1ccc(-c2nc3ccccc3s2)c(O)c1)C1=COCCO1	-31	128*	67*	59*	2	·
CCOCCCNC(=S)NCCNc1nc2c(C)cccc2cc1C#N	21*	93*	11	68*	30	32*
COc1cc(N2C(=O)C=CC2=O)c(OC)cc1Cl	?	70*	-157	64*	11	·
Cc1ccc(NC(=O)CN(C)C(=O)COc2cc(F)ccc2[N+](=O)[O-])cc1	1	0	9	-1	·	·
Cc1ccc(N=Cc2cc3c(cc2O)OC(N)=C(C#N)C3c2ccccc2)cc1 (stereo unspecified)	43*	117*	5	79*	4	>50
C=CCn1c(N)c(C(=O)OC(C)CC)c2nc3ccccc3nc21 (stereo unspecified)	35*	123*	30	66*	28	22*
O=C(Oc1c(Br)cc(C(=S)N2CCOCC2)cc1Br)c1ccc(Cl)cc1	17*	24	-1	50*	-11	>50
O=c1[nH]c2ccccc2c(O)c1-[n+]1ccccc1	-1	3	15	20	·	·
O=c1c2nnn(Cc3ccccc3)c2ncn1-c1ccccc1	-1	0	1	1	·	·
O=C(O)c1ncc(Cl)c(Cl)c1Cl	2	1	18	1	·	·
O=C(CCNc1n[nH]c(=O)[nH]c1=O)N1CCOCC1	5	3	-2	0	·	·
CCCNC(=O)N1CCC(C(=O)c2cccc(F)c2)CC1	-3	3	0	1	·	·
CNS(=O)(=O)c1ccc2nc(NC(=O)c3ccc(N4C(=O)CCC4=O)cc3)sc2c1	1	60	21	55*	12	·
COc1ccc(-c2c(C)sc(NC(=O)c3ccnn3C)c2C#N)cc1	25*	18	4	57*	-52	>50
Oc1ccc2ccccc2c1C=NCc1ccccc1	-4	3	-4	119*	17	·
CC(C)C(C)(C#N)NC(=O)CSc1nnc(-c2ccncc2)n1Cc1ccccc1 (stereo unspecified)	1	32	0	56*	2	·
CCCC(=O)N(c1ccc2oc(=O)sc2c1)S(=O)(=O)c1cccs1	·	32	3	63*	10	·
COCCNC(=S)N1CCc2cc(OC)c(OC)cc2C1COc1ccc(C(C)C)cc1 (stereo unspecified)	-5	-5	0	-13	·	·
CC12CCC(=O)N1C(C(=O)Nc1cc(S(=O)(=O)N3CCCCCC3)ccc1OCC(F)(F)F)CS2 (stereo unspecified)	2	·	·	·	·	·
Cc1nccn1-c1cc(C(C)(C)C)nc2c(-c3ccccc3)cnn12	-5	-19	0	-10	·	·
CC(C)OC(=O)c1c(N)n(CCCN2CCOCC2)c2nc3ccccc3nc12	25*	84*	25	65*	32	31*
COCC(C)OC(=O)c1c(N)n(CC(C)C)c2nc3ccccc3nc12 (stereo unspecified)	21*	126*	33	63*	33	26*
NC(=O)Cn1cnc2nc3n(c2c1=O)CCC3	0	0	18	2	·	·
